Compounds with a hit are over-represented: about 2.5% of the library has one in this group of screens.
ADAM17 inh – ADAM17 inhibitors, primary screen, biochemical, QFRET | Disintegrin and metalloproteinase domain-containing protein 17 (Homo sapiens), P78536 | recombinant ADAM17, EDANS/DABCYL FRET peptide cleavage | inhibition, % at 6.95 µM | hit rate 0.83% among 370,000;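 active means inhibition above the mean of compounds lying between control limits plus 3 SD, set per campaign, cut at about 8.5% in these data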
JMJD2C inh – inhibitors of GASC-1 histone demethylase, primary screen, biochemical, fluorescence, DELFIA europium. Lysine-specific demethylase 4C (Homo sapiens), Q9H3R0. inhibition, % at 2.35 µM. GST-JMJD2C(1-420) H3K9me3 demethylation. hit rate 0.069% among 330,000;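 active means more than half of a compound's replicate wells show inhibition beyond 50%, single wells judged on their own value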;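 further: signal counts dimethyl H3K9 product captured on neutravidin plate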
Target sequence (Q9H3R0 1-420 limits assumed): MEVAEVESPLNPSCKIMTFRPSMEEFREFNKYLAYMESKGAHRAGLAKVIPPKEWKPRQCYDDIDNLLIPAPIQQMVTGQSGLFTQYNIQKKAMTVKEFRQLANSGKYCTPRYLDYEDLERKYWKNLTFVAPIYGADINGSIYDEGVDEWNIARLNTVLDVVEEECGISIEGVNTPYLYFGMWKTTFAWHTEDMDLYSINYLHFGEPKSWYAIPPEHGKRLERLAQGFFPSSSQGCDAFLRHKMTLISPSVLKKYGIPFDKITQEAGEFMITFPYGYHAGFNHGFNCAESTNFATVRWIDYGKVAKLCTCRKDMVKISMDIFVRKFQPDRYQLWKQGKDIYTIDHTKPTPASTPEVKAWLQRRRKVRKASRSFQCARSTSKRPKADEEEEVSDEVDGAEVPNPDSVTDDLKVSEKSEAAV
NR2E3 ag-1 – NR2E3 agonists in two-hybrid cells, primary screen, cell-based, luminescence, CHO-S, Gal4-NCOR/VP16-NR2E3 | luciferase | inhibition of corepressor binding, % at 3.98 µM | hit rate 0.35% among 360,000 | AID 602229, 2012;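 active means inhibition above the mean of all tested compounds plus 3 SD, cut at about 70% in these data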;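 further: higher means lower luciferase signal from less NR2E3 corepressor binding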
ADAM10 inh – human ADAM10 inhibitors, primary screen, biochemical, QFRET, HTS; AID 720582, 2013; inhibition, % at 7 µM; hit rate 0.62% among 370,000; recombinant ADAM10, EDANS/DABCYL FRET peptide cleavage, 3 h; Disintegrin and metalloproteinase domain-containing protein 10 (Homo sapiens), O14672;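 active means inhibition above a per-campaign cutoff equal to the mean of compounds falling between control-based bounds plus 3 SD, cut at about 20% in these data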
proKLK7 act – proKLK7 zymogen activators, primary screen, biochemical, fluorescence intensity. Kallikrein-7 (Homo sapiens), P49862. AID 652039, 2013. purified proKLK7, EDANS-DABCYL substrate fluorescence; 100% is mature enzyme control, 0% vehicle. hit rate 0.9% among 370,000. activation, % at 7 µM;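 active means activation above the mean of all tested compounds plus 3 SD, computed per campaign excluding outliers beyond control limits, cut at about 13% in these data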
NR2E3 ag-2 – inhibitors of NR2E3-RetCOR corepressor binding, primary screen, NR2E3 agonist project, biochemical, TR-FRET, GST-NR2E3, biotin-RetCOR | inhibition of corepressor binding, % at 4.78 µM | hit rate 0.12% among 320,000 | 1536-well | Photoreceptor-specific nuclear receptor (Homo sapiens), Q9Y5X4;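 active means percent inhibition above the cutoff of mean plus 3 SD of all tested compounds, set per screening campaign, cut at about 20% in these data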
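Material: NR2E3–RetCOR corepressor complex / Incubation: Compound–protein incubation for 5 h at 4 °C / Dosing: compound at 4.8 µM, single dose / Detection: time-resolved FRET / Benchmarks: high control biotin, low control 0.6% DMSO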
ADAM10 confirm – human ADAM10 inhibitors, confirmation, biochemical, QFRET, triplicate | shares compounds with ADAM10 inh | ADAM10 QFRET peptide cleavage, EDANS fluorescence | inhibition, % at 6.95 µM | hit rate 1% among 2,100;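 active means inhibition above about 20% chosen separately for each screening run, limit read from the data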
ADAM17 ctr – ADAM17 inhibitors, counter-screen for ADAM10 exosite inhibitor project, biochemical, QFRET, high throughput. inhibition, % at 6.95 µM. shares compounds with ADAM10 inh. AID 743214, 2013. ADAM17 QFRET peptide cleavage, EDANS fluorescence. hit rate 0.5% among 2,100;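 active means mean triplicate inhibition above the solvent-only control wells' mean plus 3 SD, cut at about 12% in these data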
Hits are given with their value; i = inactive; nt = not tested or not shown.

SMILES | ADAM17 inh | JMJD2C inh | NR2E3 ag-1 | ADAM10 inh | proKLK7 act | NR2E3 ag-2 | ADAM10 confirm | ADAM17 ctr
O=C(CSc1nn(-c2ccccc2)c(=S)s1)Nn1cnnc1 | i | i | i | i | i | i | nt | nt
COc1ccc(S(=O)(=O)CCC(=O)Nc2cccc(OC)c2)cc1 | nt | i | nt | nt | nt | i | nt | nt
Clc1cccc(CON/C=N/c2ncnc3sccc23)c1 | i | i | i | 21 | i | i | i | i
COc1ccc2cc(C(N)=O)c(=Nc3ccccc3)oc2c1 | i | i | i | i | i | i | nt | nt
Cc1ccc(OCC(O)Cn2c3ccccc3c3ccccc32)cc1 (stereo not drawn) | i | i | i | 21 | i | i | i | i
COc1ccc(S(=O)(=O)N2CCOCC2)cc1C(=O)Nc1ccc(N2CCCCCC2)cc1 | i | nt | i | 20 | i | nt | i | i
COc1ccc(NS(=O)(=O)c2cccc(N3CC(O)=C(c4ccccc4)C3=N)c2)cc1 | i | i | i | 65.3 | i | i | i | i
O=C(NNC(=O)c1ccccc1F)c1ccc(NS(=O)(=O)c2ccc(F)cc2)cc1 | i | nt | i | i | i | nt | nt | nt
O=C(Nc1ccc(F)cc1)OC1CC2CC1[C@H]1CCCCN1C2 (stereo partly drawn) | i | nt | nt | i | i | nt | nt | nt
Cc1ccc(NC(=O)CCN2C(=O)C3CCCCC3C2=O)cc1[N+](=O)[O-] (stereo not drawn) | i | i | i | i | i | i | nt | nt
COc1ccc(Cl)cc1NC(=O)CN(C)C(=O)c1sc2ccccc2c1Cl | i | nt | i | 23.5 | i | i | i | i
Cc1cccc(Oc2cc(NC(=O)Cn3cnc([N+](=O)[O-])n3)cc([N+](=O)[O-])c2)c1 | i | i | i | 28.0 | i | i | i | i
CCC(=C(c1ccc(OC)cc1)c1ccc(OC)cc1)c1cn(CC(O)CN2CCN(C)CC2)c2ccccc12 (stereo not drawn) | i | i | i | 25.3 | i | i | i | i
Cc1oc2c(C)c3oc(=O)c4c(c3cc2c1C)CCC4 | i | i | i | i | i | nt | nt | nt
Cc1ccc(-c2csc3nnc(SCC(=O)Nc4nsc(-c5ccccc5)n4)n23)cc1 | i | i | i | i | i | i | nt | nt
CCCCNC(=S)N/N=C/c1ccccc1F | i | i | i | i | i | i | nt | nt
CCCn1nc([N+](=O)[O-])c(C(C#N)c2nc3ccccc3o2)c(Cl)c1=O (stereo not drawn) | i | i | i | 21 | i | i | i | i
CN(C)c1ccc(C(C(=O)NC2CCCC2)N(C(=O)c2csnn2)C2CC2)cc1 (stereo not drawn) | i | i | i | i | i | i | nt | nt
C=CCNC(=O)c1c(CSc2ccc(Cl)cc2)noc1C(=O)NCc1ccccc1 | i | i | i | 21 | i | i | i | i
Cc1ccc(C(=O)NCCSC2CCCCC2)cc1S(=O)(=O)Nc1ccccc1 | i | i | i | 24 | i | i | i | i

Screening data: PubChem BioAssay, several laboratories
